Source: ChEMBL document CHEMBL1123585, “Differential effects of N-terminal modifications on the biological potencies of growth hormone releasing factor analogues with varying chain lengths” (1987)

Columns and labels:
[1] = molecular target: T1, Growth hormone-releasing hormone receptor (Rattus norvegicus) (UniProt Q02644); experiment: Tested for the potency of growth hormone (GRF) on subcutaneous administration in anesthetized male Charles River rats; format: functional, organism-based
T1 sequence (whole entry): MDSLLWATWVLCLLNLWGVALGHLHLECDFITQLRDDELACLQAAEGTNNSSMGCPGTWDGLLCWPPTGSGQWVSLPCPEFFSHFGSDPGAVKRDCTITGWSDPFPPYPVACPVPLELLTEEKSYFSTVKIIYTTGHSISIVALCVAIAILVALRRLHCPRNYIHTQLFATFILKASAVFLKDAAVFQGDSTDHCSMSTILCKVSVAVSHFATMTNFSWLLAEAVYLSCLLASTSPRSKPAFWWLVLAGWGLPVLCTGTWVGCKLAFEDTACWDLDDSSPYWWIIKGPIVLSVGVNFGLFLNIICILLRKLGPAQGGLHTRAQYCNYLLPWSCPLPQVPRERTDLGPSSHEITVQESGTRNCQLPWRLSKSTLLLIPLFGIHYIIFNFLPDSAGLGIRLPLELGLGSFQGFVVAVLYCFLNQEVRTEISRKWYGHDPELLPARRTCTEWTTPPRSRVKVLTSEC
Outline: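 Pentobarbital-anesthetized male rats (175-275 g), six to nine per group, received two subcutaneous doses of analogue or of reference GRF(1-29)NH2, in 0.5 mL, 30 min after anesthesia. Plasma GH measured by RIA 15 min later. Potency with 95% confidence limits calculated from a four-point assay design by the Pugsley method.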

Rattus norvegicus [2] = experiment: Effect on growth hormone release(GRF) was determined in nembutal-anesthetized rat, at dose of 125 ug/100 g body weight.; format: functional, organism-based
Outline: (§1)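 Male Charles River rats (175-275 g), anesthetized with sodium pentobarbital 6 mg/100 g body weight. Six to nine per group. Peptide or saline given subcutaneously in 0.5 mL, 30 min after anesthetic. Jugular vein blood taken 15 min post-injection. Plasma GH measured by radioimmunoassay and reported as ng/mL, mean ± SEM.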

Rattus norvegicus [3] = experiment: Effect on growth hormone release(GRF) was determined in nembutal-anesthetized rat, at dose of 50 ug/100 g body weight.; format: functional, organism-based; outline: as §1
[4] = molecular target: T1, Growth hormone-releasing hormone receptor (Rattus norvegicus); experiment: Effect on growth hormone release(GRF) was determined in nembutal-anesthetized rat, at dose of 100 ug/100 g body weight.; format: functional; outline: as §1
[5] = molecular target: T1, Growth hormone-releasing hormone receptor (Rattus norvegicus); experiment: In vitro rat pituitary cell growth hormone response was obtained; format: functional, cell-based; settings: Pituitary gland cell
Rattus norvegicus [6] = experiment: Effect on growth hormone release(GRF) was determined in nembutal-anesthetized rat, at dose of 40 ug/100 g body weight.; format: functional, organism-based; outline: as §1
Rattus norvegicus [7] = experiment: Effect on growth hormone release(GRF) was determined in nembutal-anesthetized rat, at dose of 10 ug/100 g body weight.; format: functional, organism-based; outline: as §1
Rattus norvegicus [8] = experiment: Effect on growth hormone release(GRF) was determined in nembutal-anesthetized rat, at dose of 25 ug/100 g body weight.; format: functional, organism-based; outline: as §1
Rattus norvegicus [9] = experiment: Effect on growth hormone release(GRF) was determined in nembutal-anesthetized rat, at dose of 0.4 ug/100 g body weight.; format: functional, organism-based; outline: as §1
Rattus norvegicus [10] = experiment: Effect on growth hormone release(GRF) was determined in nembutal-anesthetized rat, at dose of 1 ug/100 g body weight.; format: functional, organism-based; outline: as §1

| Potency [1] [%] | Plasma GH release [4] [ng/mL] | Potency [5] [%] | SMILES | Plasma GH release (Rattus norvegicus [2]) [ng/mL] | Plasma GH release (Rattus norvegicus [3]) [ng/mL] | Plasma GH release (Rattus norvegicus [6]) [ng/mL] | Plasma GH release (Rattus norvegicus [7]) [ng/mL] | Plasma GH release (Rattus norvegicus [8]) [ng/mL] | Plasma GH release (Rattus norvegicus [9]) [ng/mL] | Plasma GH release (Rattus norvegicus [10]) [ng/mL] |
| --- | --- | --- | --- | --- | --- | --- | --- | --- | --- | --- |
| 20 | – | – | CC[C@H](C)[C@H](NC(=O)[C@H](C)NC(=O)[C@H](CC(=O)O)NC(=O)[C@@H](C)NC(=O)[C@@H](N)Cc1ccc(O)cc1)C(=O)N[C@@H](Cc1ccccc1)C(=O)N[C@H](C(=O)N[C@@H](CC(N)=O)C(=O)N[C@@H](CO)C(=O)N[C@@H](Cc1ccc(O)cc1)C(=O)N[C@@H](CCCN=C(N)N)C(=O)N[C@@H](CCCCN)C(=O)N[C@H](C(=O)N[C@@H](CC(C)C)C(=O)NCC(=O)N[C@@H](CCC(N)=O)C(=O)N[C@@H](CC(C)C)C(=O)N[C@@H](CO)C(=O)N[C@@H](C)C(=O)N[C@@H](CCCN=C(N)N)C(=O)N[C@@H](CCCCN)C(=O)N[C@@H](CC(C)C)C(=O)N[C@@H](CC(C)C)C(=O)N[C@@H](CCCN=C(N)N)C(N)=O)C(C)C)[C@@H](C)O | 2790 | 1020 | – | – | – | – | – |
| < 5 | 507 | 0.001 | CC[C@H](C)[C@H](NC(=O)[C@H](C)NC(=O)[C@H](CC(=O)O)NC(=O)[C@@H](C)NC(=O)[C@@H](N)Cc1ccc(O)cc1)C(=O)N[C@@H](Cc1ccccc1)C(=O)N[C@H](C(=O)N[C@@H](CC(N)=O)C(=O)N[C@@H](CO)C(=O)N[C@@H](Cc1ccc(O)cc1)C(=O)N[C@@H](CCCN=C(N)N)C(=O)N[C@@H](CCCCN)C(=O)N[C@H](C(=O)N[C@@H](CC(C)C)C(=O)NCC(=O)N[C@@H](CCC(N)=O)C(=O)N[C@@H](CC(C)C)C(=O)N[C@@H](CO)C(=O)N[C@@H](C)C(=O)N[C@@H](CCCN=C(N)N)C(=O)N[C@@H](CCCCN)C(=O)N[C@@H](CC(C)C)C(=O)N[C@@H](CC(C)C)C(=O)N[C@@H](CCC(N)=O)C(=O)N[C@@H](CC(=O)O)C(=O)N[C@H](C(=O)N[C@@H](CC(C)C)C(N)=O)[C@@H](C)CC)C(C)C)[C@@H](C)O (stereo in doubt; 3) | – | – | 741 | – | – | – | – |
| 100 | – | 100 | CC[C@H](C)[C@H](NC(=O)[C@H](C)NC(=O)[C@H](CC(=O)O)NC(=O)[C@H](C)NC(=O)[C@@H](N)Cc1ccc(O)cc1)C(=O)N[C@@H](Cc1ccccc1)C(=O)N[C@H](C(=O)N[C@@H](CC(N)=O)C(=O)N[C@@H](CO)C(=O)N[C@@H](Cc1ccc(O)cc1)C(=O)N[C@@H](CCCN=C(N)N)C(=O)N[C@@H](CCCCN)C(=O)N[C@H](C(=O)N[C@@H](CC(C)C)C(=O)NCC(=O)N[C@@H](CCC(N)=O)C(=O)N[C@@H](CC(C)C)C(=O)N[C@@H](CO)C(=O)N[C@@H](C)C(=O)N[C@@H](CCCN=C(N)N)C(=O)N[C@@H](CCCCN)C(=O)N[C@@H](CC(C)C)C(=O)N[C@@H](CC(C)C)C(=O)N[C@@H](CCC(N)=O)C(=O)N[C@@H](CC(=O)O)C(=O)N[C@H](C(=O)N[C@@H](CCSC)C(=O)N[C@@H](CO)C(=O)N[C@@H](CCCN=C(N)N)C(N)=O)[C@@H](C)CC)C(C)C)[C@@H](C)O | – | – | – | 1180 | 2570 | – | – |
| 1630 | – | – | CC[C@H](C)[C@H](NC(=O)[C@H](C)NC(=O)[C@H](CC(=O)O)NC(=O)[C@@H](C)N(C)C(=O)[C@@H](N)Cc1ccc(O)cc1)C(=O)N[C@@H](Cc1ccccc1)C(=O)N[C@H](C(=O)N[C@@H](CC(N)=O)C(=O)N[C@@H](CO)C(=O)N[C@@H](Cc1ccc(O)cc1)C(=O)N[C@@H](CCCN=C(N)N)C(=O)N[C@@H](CCCCN)C(=O)N[C@H](C(=O)N[C@@H](CC(C)C)C(=O)NCC(=O)N[C@@H](CCC(N)=O)C(=O)N[C@@H](CC(C)C)C(=O)N[C@@H](CO)C(=O)N[C@@H](C)C(=O)N[C@@H](CCCN=C(N)N)C(=O)N[C@@H](CCCCN)C(=O)N[C@@H](CC(C)C)C(=O)N[C@@H](CC(C)C)C(=O)N[C@@H](CCC(N)=O)C(=O)N[C@@H](CC(=O)O)C(=O)N[C@H](C(=O)N[C@@H](CCSC)C(=O)N[C@@H](CO)C(=O)N[C@@H](CCCN=C(N)N)C(N)=O)[C@@H](C)CC)C(C)C)[C@@H](C)O | – | – | – | – | – | 761 | 1720 |
